Measured values taken from the EternaBench riboswitch data.

Tested on: MS2 coat protein
Experiment: apparent Kd, MS2 coat protein; higher = weaker binding; RNA-MaP array; FMN 200 µM where present
Method in brief: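 The apparent Kd is reported as the median of filtered per-cluster binding-curve fits. To get these curves, designs transcribed by stalled E. coli RNA polymerase on Illumina sequencing-chip clusters were titrated with SNAP-549-labelled MS2 coat protein from 0.7 or 1.5 nM, doubling to 3 µM. Titrations were run without and then with constant ligand in 100 mM Tris-HCl pH 7.5, 80 mM KCl, 4 mM MgCl2, BSA, DTT, yeast tRNA and Tween-20, and green signal was normalised to red-channel RNA signal and control-cluster median Fmax.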

[1] = designed as: OFF switch for flavin mononucleotide, no ligand
[2] = ligand present: flavin mononucleotide, designed as: OFF switch for flavin mononucleotide
[3] = designed as: ON switch for flavin mononucleotide, no ligand
[4] = ligand present: flavin mononucleotide, designed as: ON switch for flavin mononucleotide

Sequence	apparent Kd [1]	apparent Kd [2]	apparent Kd [3]	apparent Kd [4]
CGUCUGUGAGGAUAUGGUGUCGUUUACAUGAGGAUCACCCAUGUUUCAUGGGACUAGAGACUAGAAGGUACUGACG	314 nM	413 nM		
GUAGCAUGCCAAGGAUAUUCAUAUAGUAGGCAAACAUGAGGAUCACCCAUGUAAUGAUAGCAGUGGGAGAAGGUGGGAUGCUAC			47.5 nM	22.2 nM
UAUGUUUUAGGAUAUUGUACUGCUGACAUGAGGAUCACCCAUGUAUGCUAACUCGGUUGUCGAGAAGGAGAAUAUG	59.4 nM	44.2 nM		
GUGGUCAGACAUGAGGAUCACCCAUGUGGAAUAAAUAACACACAGGAUAUCCAAUAUAAAAUAUAGGAGAAGGGUGGAUUGGUG			253 nM	181 nM
AAGGGUACUUUCGGAACGACAUGAGGAUCACCCAUGUAGACUGAGGAUAUCUACUACUAAGGACGGGAGAAGGCAGUGUAAUGU	18.1 nM	17.8 nM		
AUAUCCGAAGCAGGAUAUCGGCAAGGUGUCGAGGUAGAGCGUACUCACAUGAGGAUCACCCAUGUCGAGAAGGGCUACAGGAUG	16.8 nM	72.4 nM		
CUUUUGUGAGGAUAUUAGUAGUAGAUAGUUGGUGGUGUUGCUGAGAAGGCACAUGAGGAUCACCCAUGUACAAC	344 nM	335 nM		
GGGCAACAUGAGGAUCACCCAUGUCAGGAUAUCGGGCCCGGGCCGAAAGGCCCGGGCCCGAGAAGGGACAGCCC	21.3 nM	21.6 nM		
UAUGACAUGAGGAUCACCCAUGUCAGCGAGAAAUGAGAGUCACAGGAUAUGUUUUCGGCCGGCAGACAGAAGGGUGACCCUCCG			7.33 nM	6.74 nM
CAGAAGUCAGGAUAUGCAUGGCGGGACUUGCGUCGUGGCGUGCAGAAGGGACAUGAGGAUCACCCAUGUGGAGA	138 nM	224 nM		
UUAAAUCAUGUAGGAUAUGCAUGGCGAAGCUACGCAGAAGGACAUGAGGAUCACCCAUGUUAUAGCGUCCGAAUAAGGAUGCAA	90.7 nM	199 nM		
AGCUGGUGACAGCAUCCAUCAAAACAUGAGGAUCACCCAUGUAGAAGGCUGUACGGUUACCGUACAGAGGAUAUACAAUGAUGA	16.3 nM	27.3 nM		
UUAUUUAUGUAAGGAUAUCGAUGAUAUACACAUCCGACAUGAGGAUCACCCAUGUUUUAUUUUGUCGAGAAGGUACAUUGUCGG			56.2 nM	47 nM
AACAAUCUAUCUGAGGAUAUCAUGAAAAAAACAUGAGGAUCACCCAUGUGCAGGAAAACUGCAUAUGAGAAGGCAGAUAGAUUGG			618 nM	31.6 nM
GGUCCAUCUGUUAGGAUAUGCUUUGGGCUUCCGCAGUAGAAGGAACAUGAGGAUCACCCAUGUCCGAUGCCGUC	25.1 nM	30.3 nM		
AGCAGACGAGGAUAUAAAUUUGAUAACAUGAGGAUCACCCAUGUGAUCGAUAGAUCAAAUUUAGAAGGCGUCUGCU	647 nM	940 nM		
AAAUACGUAAAGGACACAUGAGGAUCACCCAUGUUUCUGUUCAAGGAUAUGAGGUGAAUGAUCCGUCAGAAGGUGAACUUGCUU			117 nM	624 nM
UCGUAUAAGGGCAUUACACAUGAGGAUCACCCAUGUACGUUAGAGGAUAUGCAUUUCAGUUGAACGUAGAAGGCUAGAGAAGGG	117 nM	103 nM		
UUGUUUCGUCAUUAACAUGAGGAUCACCCAUGUAUCGACUCAAAGGAUAUAUAUGCUUGUUUGCAAUAGAAGGUUGAUUGUUGU			27.9 nM	26.5 nM
AAUAUGUUGCAGAAGGUUAUUUUUAUAACGUUCCUCUUGACAUGAGGAUCACCCAUGUAAUUGUUGAAGGAUAUGCAAUAUAUU	6.69 nM	6.18 nM		
GUAGCAUACCGAGGAUAUUCAUACCGGAAACGGACAUGAGGAUCACCCAUGUGGCGAAAGCCUUGGGAGAAGGCGGAAUGCUAC			552 nM	25.1 nM
